Experimental data reported in ChEMBL document CHEMBL2424622, “Development of amino-pyrimidine inhibitors of c-Jun N-terminal kinase (JNK): kinase profiling guided optimization of a 1,2,3-benzotriazole lead” (Bioorg Med Chem Lett, 2013).

Columns and labels:
[1] = tested on: Phosphatidylinositol 4,5-bisphosphate 3-kinase catalytic subunit alpha isoform (Homo sapiens), P42336 [E545K]; assay: Competitive binding affinity to PIK3CA E545K mutant (unknown origin) at 10 uM in presence of ATP relative to control
[2] = biological target: Casein kinase II subunit alpha' (Homo sapiens) (UniProt P19784); assay: Competitive binding affinity to CSNK2A2 (unknown origin) at 10 uM in presence of ATP relative to control
Outline: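 In vitro ATP-site competition binding assay across a diverse panel of 128 kinases, with each compound tested at a single concentration. Kinase binding is expressed relative to control.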

[3] = biological target: T1, Tyrosine-protein kinase JAK3 (Homo sapiens) (UniProt P52333); assay: Competitive binding affinity to JAK3 kinase domain 2 (unknown origin) at 10 uM in presence of ATP relative to control
T1 sequence (whole entry): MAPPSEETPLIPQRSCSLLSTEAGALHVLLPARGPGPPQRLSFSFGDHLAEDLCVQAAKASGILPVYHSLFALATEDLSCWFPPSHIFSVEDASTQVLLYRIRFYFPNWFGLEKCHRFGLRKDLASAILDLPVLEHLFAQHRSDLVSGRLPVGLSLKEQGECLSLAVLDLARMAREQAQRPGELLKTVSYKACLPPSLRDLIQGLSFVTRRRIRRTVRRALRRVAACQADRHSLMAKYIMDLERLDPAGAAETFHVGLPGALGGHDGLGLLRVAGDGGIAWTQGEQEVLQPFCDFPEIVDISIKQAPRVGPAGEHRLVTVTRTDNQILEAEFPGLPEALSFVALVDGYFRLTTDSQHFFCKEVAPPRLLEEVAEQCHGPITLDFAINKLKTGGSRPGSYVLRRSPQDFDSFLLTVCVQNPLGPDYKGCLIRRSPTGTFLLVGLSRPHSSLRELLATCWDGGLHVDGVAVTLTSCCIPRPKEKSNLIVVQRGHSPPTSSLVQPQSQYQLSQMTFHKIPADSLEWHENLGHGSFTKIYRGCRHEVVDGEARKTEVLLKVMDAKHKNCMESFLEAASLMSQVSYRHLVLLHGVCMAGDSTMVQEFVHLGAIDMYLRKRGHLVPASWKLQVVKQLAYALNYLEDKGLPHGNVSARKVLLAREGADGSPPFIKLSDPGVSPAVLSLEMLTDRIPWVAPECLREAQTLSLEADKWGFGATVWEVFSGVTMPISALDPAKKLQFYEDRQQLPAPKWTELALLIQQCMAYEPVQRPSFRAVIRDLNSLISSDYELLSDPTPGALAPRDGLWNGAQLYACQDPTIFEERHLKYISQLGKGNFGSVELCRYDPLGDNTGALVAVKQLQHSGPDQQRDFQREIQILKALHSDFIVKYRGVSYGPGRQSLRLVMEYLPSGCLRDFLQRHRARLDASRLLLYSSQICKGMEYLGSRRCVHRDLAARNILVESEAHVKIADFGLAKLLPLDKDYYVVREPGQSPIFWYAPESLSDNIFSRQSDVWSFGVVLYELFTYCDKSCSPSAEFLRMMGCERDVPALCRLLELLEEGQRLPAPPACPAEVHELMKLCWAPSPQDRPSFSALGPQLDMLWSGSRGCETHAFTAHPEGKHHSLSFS

[4] = biological target: Mitogen-activated protein kinase kinase kinase kinase 1 (Homo sapiens) (UniProt Q92918); assay: Competitive binding affinity to MAP4K1 (unknown origin) at 10 uM in presence of ATP relative to control
[5] = tested on: T2, Receptor-type tyrosine-protein kinase FLT3 (Homo sapiens), P36888 [N841I]; assay: Competitive binding affinity to FLT3 N841I mutant (unknown origin) at 10 uM in presence of ATP relative to control
T2 sequence (whole entry): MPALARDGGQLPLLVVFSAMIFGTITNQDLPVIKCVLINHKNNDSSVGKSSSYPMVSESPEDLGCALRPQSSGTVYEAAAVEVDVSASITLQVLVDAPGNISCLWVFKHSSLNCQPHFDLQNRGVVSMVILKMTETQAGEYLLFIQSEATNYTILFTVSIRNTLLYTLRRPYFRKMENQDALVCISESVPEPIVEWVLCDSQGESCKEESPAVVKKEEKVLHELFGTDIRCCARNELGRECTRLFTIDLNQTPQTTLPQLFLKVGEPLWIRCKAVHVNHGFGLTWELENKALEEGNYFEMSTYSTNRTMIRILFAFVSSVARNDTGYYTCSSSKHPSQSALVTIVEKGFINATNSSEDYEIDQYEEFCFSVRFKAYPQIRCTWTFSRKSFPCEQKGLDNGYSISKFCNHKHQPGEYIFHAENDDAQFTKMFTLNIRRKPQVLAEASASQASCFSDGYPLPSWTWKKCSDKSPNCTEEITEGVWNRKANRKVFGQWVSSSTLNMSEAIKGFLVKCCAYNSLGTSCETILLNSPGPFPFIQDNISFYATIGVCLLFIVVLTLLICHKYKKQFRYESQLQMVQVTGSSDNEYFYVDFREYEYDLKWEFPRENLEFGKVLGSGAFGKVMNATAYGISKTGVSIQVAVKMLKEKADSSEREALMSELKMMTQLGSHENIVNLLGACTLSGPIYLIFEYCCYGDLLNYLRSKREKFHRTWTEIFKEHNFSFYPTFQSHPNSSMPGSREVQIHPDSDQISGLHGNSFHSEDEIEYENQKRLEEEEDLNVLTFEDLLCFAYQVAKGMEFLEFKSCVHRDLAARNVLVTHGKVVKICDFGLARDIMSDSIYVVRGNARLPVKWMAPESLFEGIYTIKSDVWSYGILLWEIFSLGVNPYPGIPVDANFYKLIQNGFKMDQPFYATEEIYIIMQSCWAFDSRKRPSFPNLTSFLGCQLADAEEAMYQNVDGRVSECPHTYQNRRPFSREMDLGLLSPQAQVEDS

[6] = biological target: T3, Atypical kinase COQ8B, mitochondrial (Homo sapiens) (UniProt Q96D53); assay: Competitive binding affinity to ADCK4 (unknown origin) at 10 uM in presence of ATP relative to control
T3 sequence (whole entry): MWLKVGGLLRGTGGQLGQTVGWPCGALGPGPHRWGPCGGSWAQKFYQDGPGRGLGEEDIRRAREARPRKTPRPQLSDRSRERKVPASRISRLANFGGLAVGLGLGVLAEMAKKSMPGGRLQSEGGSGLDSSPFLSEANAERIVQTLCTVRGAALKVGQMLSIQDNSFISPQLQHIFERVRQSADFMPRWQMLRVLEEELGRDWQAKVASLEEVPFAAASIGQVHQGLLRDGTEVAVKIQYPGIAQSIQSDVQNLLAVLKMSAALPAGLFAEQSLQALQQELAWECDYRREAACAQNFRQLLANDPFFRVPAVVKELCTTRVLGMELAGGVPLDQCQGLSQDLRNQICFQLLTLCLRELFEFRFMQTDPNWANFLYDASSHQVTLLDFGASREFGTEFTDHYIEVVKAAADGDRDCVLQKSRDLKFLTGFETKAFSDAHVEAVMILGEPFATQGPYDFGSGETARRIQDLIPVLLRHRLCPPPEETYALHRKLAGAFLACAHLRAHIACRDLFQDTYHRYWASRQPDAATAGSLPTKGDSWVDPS

`O[C@H]1CC[C@H](Nc2nccc(-n3nnc4ccccc43)n2)CC1` was tested, and the inhibition [1] was 88%, the inhibition [2] was < 50% and the inhibition [3] was < 50%. For the same compound, the inhibition [4] was < 50%, the inhibition [5] was 98% and the inhibition [6] was 70%.

`CS(=O)(=O)CCCOc1cccc2c1ccn2-c1ccnc(N[C@H]2CC[C@H](C(=O)N3CCC(O)CC3)CC2)n1` was tested, and the inhibition [6] was > 85%.

In the case of `O[C@H]1CC[C@H](Nc2nccc(-n3ncc4ccccc43)n2)CC1`, the inhibition [1] was 82%, the inhibition [2] was 86% and the inhibition [3] was < 50%. The inhibition [4] was < 50%, the inhibition [5] was 97% and the inhibition [6] was 79%.

`O[C@H]1CC[C@H](Nc2nccc(-c3n[nH]c4ccccc34)n2)CC1` showed an inhibition [2] of 98%, an inhibition [4] of 97% and an inhibition [5] of 100%. The inhibition [6] was 74%.

For `O[C@H]1CC[C@H](Nc2nccc(-n3ccc4ccccc43)n2)CC1`, the inhibition [1] was < 50%, the inhibition [2] was < 50% and the inhibition [3] was < 50%. The inhibition [4] was < 50%, the inhibition [5] was < 50% and the inhibition [6] was 76%.
